Data: ChEMBL document CHEMBL3576788, “Dual-Mode HDAC Prodrug for Covalent Modification and Subsequent Inhibitor Release” (J Med Chem, 2015)
Numbering of substitutions follows the chain as printed. Activity calls are given as the source filed them. The calls are words filed in the database; no cut-off is given here.

Columns and labels:
[1] = target: T1, Histone deacetylase 8 (Homo sapiens) (UniProt Q9BY41)
T1 sequence (whole entry): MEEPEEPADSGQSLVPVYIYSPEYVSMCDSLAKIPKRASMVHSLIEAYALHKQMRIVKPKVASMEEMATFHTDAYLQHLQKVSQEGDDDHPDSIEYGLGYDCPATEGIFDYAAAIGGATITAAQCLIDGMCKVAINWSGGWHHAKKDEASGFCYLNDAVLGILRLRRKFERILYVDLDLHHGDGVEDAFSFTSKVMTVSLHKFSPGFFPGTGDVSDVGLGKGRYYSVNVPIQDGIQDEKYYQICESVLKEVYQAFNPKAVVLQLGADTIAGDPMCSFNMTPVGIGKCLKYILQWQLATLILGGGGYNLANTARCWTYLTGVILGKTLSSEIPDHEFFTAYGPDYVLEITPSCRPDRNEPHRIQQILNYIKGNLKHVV

[2] = Cytotoxicity against mouse NIH/3T3 cells assessed as cell proliferation after 70 hrs by MTS assay; format: ADME, cell-based; details: NIH3T3, 70 h
[3] = Retention time of the compound in HEPES buffer at pH 7.4 by LC-MS analysis in presence of GSH; format: physicochemical
In short: (§1)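 Compound incubated with GSH (2 mM, 2 equiv) in 50 mM HEPES, pH 7.4, for 2 h at 37 °C. Products resolved by analytical HPLC, with peak identities assigned by LC-MS from retention times.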

[4] = target: T2, Histone deacetylase (Homo sapiens) (UniProt Q13547+O15379+Q9UBN7+Q92769+Q9UQL6+Q8WUI4+Q9BY41+Q96DB2+P56524+Q9UKV0+Q969S8); details: Jurkat, 6 to 20 uM
Histone deacetylase 8 [5] = target: T3, Histone deacetylase 8 (Homo sapiens, UniProt Q9BY41); assay: Inhibition of human recombinant HDAC8 using MAZ1675 as fluorogenic substrate measured every 5 mins by optimized homogenous fluorescence based assay
T3 sequence (Q9BY41 whole entry): T1 sequence (whole entry)

HH [6] = assay: Effect on alpha-actin level in human HH cells at 6 to 20 uM after 4 hrs by Western blot analysis; format: ADME, cell-based
In short: (§2)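 Log-phase HH or Jurkat cells at 70% confluence treated 4 h, harvested, lysed in RIPA with protease inhibitors. Protein normalised by BCA, run on 10% SDS-PAGE and blotted to PVDF. Probed with anti-actin–HRP (plus acetylated-tubulin and tubulin antibodies) and detected by chemiluminescence.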

Histone deacetylase 1 = Histone deacetylase 1 (Homo sapiens, UniProt Q13547); assay: Inhibition of human recombinant HDAC1 using MAZ1600 as fluorogenic substrate measured every 5 mins by optimized homogenous fluorescence based assay
Chain of Histone deacetylase 1 (Q13547 whole entry): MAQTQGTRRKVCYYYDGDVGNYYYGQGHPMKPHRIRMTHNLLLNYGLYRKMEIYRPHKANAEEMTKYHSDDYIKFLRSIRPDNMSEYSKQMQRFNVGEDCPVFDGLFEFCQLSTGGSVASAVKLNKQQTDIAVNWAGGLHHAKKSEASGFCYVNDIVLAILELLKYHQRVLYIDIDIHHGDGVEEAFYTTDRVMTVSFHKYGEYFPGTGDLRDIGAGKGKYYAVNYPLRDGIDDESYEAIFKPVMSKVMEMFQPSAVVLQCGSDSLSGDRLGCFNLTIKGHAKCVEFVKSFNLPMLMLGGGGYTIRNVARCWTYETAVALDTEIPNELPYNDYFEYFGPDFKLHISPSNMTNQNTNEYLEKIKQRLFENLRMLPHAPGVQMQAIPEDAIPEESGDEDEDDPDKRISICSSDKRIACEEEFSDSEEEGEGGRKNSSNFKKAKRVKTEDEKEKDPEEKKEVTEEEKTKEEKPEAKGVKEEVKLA

[7] = Stability of the compound assessed as trypsin (unknown origin)-mediated drug degradation measured as compound remaining after 2 hrs by biochemical assay; format: ADME; details: human, read-out: Stability
[8] = target: T2, Histone deacetylase (Homo sapiens); details: HH, 6 to 20 uM
Jurkat [9] = assay: Cytotoxicity against human Jurkat cells assessed as cell proliferation after 70 hrs by MTS assay; format: functional, cell-based
Jurkat [10] = assay: Effect on alpha-actin level in human Jurkat cells at 6 to 20 uM after 4 hrs by Western blot analysis; format: ADME, cell-based
In short: as §2

Histone deacetylase 2 = Histone deacetylase 2 (Homo sapiens, UniProt Q92769); assay: Inhibition of human recombinant HDAC2 using MAZ1600 as fluorogenic substrate measured every 5 mins by optimized homogenous fluorescence based assay
Chain of Histone deacetylase 2 (Q92769 whole entry): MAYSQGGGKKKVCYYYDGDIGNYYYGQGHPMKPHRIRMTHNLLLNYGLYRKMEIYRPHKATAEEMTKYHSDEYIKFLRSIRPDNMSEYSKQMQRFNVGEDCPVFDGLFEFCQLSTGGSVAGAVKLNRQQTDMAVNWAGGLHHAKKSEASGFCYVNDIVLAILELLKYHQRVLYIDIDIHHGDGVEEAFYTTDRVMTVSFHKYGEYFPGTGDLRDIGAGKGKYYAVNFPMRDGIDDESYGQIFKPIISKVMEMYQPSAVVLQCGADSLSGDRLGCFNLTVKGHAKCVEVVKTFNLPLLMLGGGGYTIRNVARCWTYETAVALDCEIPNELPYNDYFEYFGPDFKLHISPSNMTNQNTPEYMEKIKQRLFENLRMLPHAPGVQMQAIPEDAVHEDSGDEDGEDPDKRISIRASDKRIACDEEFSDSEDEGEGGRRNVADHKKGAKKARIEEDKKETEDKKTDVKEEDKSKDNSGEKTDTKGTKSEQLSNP

[11] = target: T1, Histone deacetylase 8 (Homo sapiens); assay: (§3) Reversible-time dependent inhibition of human wild type HDAC8 by Fluor-de-Lys activity assay; details: TDE = time-dependent effect
Histone deacetylase 8 [12] = target: T3, Histone deacetylase 8; assay: as §3; details: read-out: Ki(app)
HH [13] = assay: Cytotoxicity against human HH cells assessed as cell proliferation after 70 hrs by MTS assay; format: functional, cell-based
[14] = Stability in human plasma assessed as compound remaining after 2 hrs by HPLC analysis; format: ADME, cell-free; details: read-out: Stability
In short: (§4)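 Pooled normal human plasma pre-warmed 2 min at 37 °C, spiked from a 5.0 mM DMSO stock, run in duplicate. Aliquots taken at 0–120 min, quenched with ACN, centrifuged and filtered. Analysed by reverse-phase C18 HPLC; percent parent is peak area relative to the 0 min sample.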

[15] = tested on: T4, Histone deacetylase 8 (Homo sapiens), Q9BY41 [C153A]; assay: Time-dependent inhibition of human HDAC8 C153A mutant by Fluor-de-Lys activity assay
T4 sequence (whole entry): T1 sequence (whole entry) with C153A
In short: (§5)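 Same as the wild-type method, but using the C153A HDAC8 mutant at 2 μM to start the reaction. Zn2+-reconstituted enzyme; 150 μM Fluor-de-Lys substrate with inhibitor at 30 °C, pH 8.0. Time-point aliquots quenched with trypsin/TSA. Product/substrate fluorescence ratio (ex 340, em 450/380 nm) gives progress curves.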

[16] = target: T1, Histone deacetylase 8 (Homo sapiens); assay: Binding affinity to human wild type HDAC8 assessed as loss of activity measured with in 0.5 hrs by Fluor-de-Lys activity assay
[17] = target: T1, Histone deacetylase 8 (Homo sapiens); assay: Binding affinity to human wild type HDAC8 assessed as retention time for protein fragment after 60 mins of treatment in presence of trypsin (reference value: 84.5 mins)
In short: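 Recombinant human WT HDAC8 (1.7 μM) incubated with 12 equiv compound (20 μM) for 60 min at 37 °C. Protein isolated by SDS-PAGE, reduced (DTT, 56 °C) and alkylated (iodoacetamide), trypsin-digested overnight at 37 °C. Peptides separated on C18 with a 5–60% ACN gradient and detected by LC-MS/MS.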

[18] = Aqueous stability in 50 mM HEPES buffer at pH 7.4 by HPLC chromatogram; format: physicochemical
In short: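 Compound in 50 mM HEPES, pH 7.4, analysed by analytical HPLC right after preparation and again after 24 h at 37 °C, with no thiol present. Stability is read from the parent peak.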

[19] = target: T5, Protein deacetylase HDAC6 (Homo sapiens, UniProt Q9UBN7); assay: Inhibition of human recombinant HDAC6 using MAZ1600 as fluorogenic substrate measured every 5 mins by optimized homogenous fluorescence based assay
T5 sequence (Q9UBN7 whole entry): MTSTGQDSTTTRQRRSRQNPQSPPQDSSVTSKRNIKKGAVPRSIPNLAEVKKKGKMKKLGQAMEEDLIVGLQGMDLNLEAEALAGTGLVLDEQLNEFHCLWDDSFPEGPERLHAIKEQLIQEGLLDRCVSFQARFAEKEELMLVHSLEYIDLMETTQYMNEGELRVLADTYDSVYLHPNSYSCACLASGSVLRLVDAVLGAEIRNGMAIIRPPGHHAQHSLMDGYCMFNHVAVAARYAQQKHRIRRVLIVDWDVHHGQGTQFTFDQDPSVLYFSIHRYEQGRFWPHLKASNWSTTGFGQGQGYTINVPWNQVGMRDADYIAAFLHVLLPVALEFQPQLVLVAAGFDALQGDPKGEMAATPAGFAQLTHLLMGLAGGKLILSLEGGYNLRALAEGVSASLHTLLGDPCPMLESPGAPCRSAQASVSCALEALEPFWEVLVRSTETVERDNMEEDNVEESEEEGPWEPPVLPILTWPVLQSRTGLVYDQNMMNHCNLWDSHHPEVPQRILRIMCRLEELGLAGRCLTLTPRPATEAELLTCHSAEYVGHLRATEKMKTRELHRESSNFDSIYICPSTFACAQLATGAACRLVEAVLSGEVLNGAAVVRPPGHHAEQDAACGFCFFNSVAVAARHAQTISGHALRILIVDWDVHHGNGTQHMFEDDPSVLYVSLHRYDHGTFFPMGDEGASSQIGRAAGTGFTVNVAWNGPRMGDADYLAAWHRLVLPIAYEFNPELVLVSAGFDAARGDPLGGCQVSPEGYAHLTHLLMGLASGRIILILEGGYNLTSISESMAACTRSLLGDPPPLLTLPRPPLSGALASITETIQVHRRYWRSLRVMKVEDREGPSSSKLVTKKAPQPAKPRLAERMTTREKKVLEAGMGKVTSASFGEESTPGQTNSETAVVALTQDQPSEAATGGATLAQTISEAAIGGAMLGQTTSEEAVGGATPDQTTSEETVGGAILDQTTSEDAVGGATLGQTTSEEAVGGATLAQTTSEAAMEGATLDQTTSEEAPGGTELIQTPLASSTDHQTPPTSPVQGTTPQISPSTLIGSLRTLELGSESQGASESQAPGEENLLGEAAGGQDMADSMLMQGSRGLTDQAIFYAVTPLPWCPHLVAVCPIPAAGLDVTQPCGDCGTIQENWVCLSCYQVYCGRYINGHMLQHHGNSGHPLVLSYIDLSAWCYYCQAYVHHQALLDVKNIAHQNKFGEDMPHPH

[20] = Stability in human plasma assessed as compound remaining after 1 hr by HPLC analysis; format: ADME, cell-free; details: read-out: Stability
In short: as §4

Histone deacetylase 3 = Histone deacetylase 3 (Homo sapiens, UniProt O15379); assay: Inhibition of human recombinant HDAC3 using MAZ1600 as fluorogenic substrate measured every 5 mins by optimized homogenous fluorescence based assay
Chain of Histone deacetylase 3 (O15379 whole entry): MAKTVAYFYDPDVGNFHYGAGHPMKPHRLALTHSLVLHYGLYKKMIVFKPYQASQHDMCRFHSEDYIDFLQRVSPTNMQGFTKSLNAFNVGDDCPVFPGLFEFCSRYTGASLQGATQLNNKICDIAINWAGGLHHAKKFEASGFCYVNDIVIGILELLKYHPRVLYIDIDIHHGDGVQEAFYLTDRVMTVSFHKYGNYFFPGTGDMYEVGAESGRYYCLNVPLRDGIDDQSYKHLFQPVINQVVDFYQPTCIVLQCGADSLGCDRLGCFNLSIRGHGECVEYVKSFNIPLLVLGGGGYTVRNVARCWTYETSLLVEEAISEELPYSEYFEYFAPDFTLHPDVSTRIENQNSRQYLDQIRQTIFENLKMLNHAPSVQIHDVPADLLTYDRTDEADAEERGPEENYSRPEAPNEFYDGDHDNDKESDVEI

Albumin = Albumin (Bos taurus, UniProt P02769); assay: Stability of the compound assessed as bovine serum albumin-mediated drug degradation measured as compound remaining after 2 hrs by biochemical assay; format: ADME; details: cattle, read-out: Stability
Chain of Albumin (P02769 whole entry): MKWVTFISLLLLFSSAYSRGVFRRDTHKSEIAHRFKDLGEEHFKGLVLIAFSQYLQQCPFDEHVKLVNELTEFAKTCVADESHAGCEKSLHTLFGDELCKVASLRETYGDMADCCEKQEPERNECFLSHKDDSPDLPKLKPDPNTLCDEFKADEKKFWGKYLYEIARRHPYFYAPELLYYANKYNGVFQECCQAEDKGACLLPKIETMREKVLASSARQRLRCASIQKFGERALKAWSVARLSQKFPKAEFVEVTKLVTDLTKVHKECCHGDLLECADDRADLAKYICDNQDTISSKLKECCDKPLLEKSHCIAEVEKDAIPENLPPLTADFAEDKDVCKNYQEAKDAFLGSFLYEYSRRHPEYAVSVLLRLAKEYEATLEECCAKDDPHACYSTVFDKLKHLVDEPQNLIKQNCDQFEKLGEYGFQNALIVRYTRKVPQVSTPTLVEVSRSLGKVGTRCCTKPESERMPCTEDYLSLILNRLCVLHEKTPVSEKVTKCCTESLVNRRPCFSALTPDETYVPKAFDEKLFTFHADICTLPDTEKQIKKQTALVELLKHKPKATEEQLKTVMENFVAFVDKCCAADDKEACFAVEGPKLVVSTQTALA

[21] = Retention time of the compound in HEPES buffer treated with SAHA-TAP at pH 7.4 by LC-MS analysis in presence of GSH; format: physicochemical
In short: as §1

[22] = Cytotoxicity against mouse NIH/3T3 cells assessed as cell proliferation at 50 uM after 70 hrs by MTS assay; format: cell-based; details: nih3t3, 70 h
In short: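 NIH/3T3 cells in DMEM + 10% FBS, seeded at 5000 cells/well and allowed to attach for 16 h at 37 °C, 5% CO2. Then exposed to compound for 70 h. MTS reagent added for 2 h, absorbance at 490 nm. Triplicate wells, 2–3 trials.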

[23] = Prodrug activation assessed as GSH reactivity in HEPES buffer at pH 7.4 by LC-MS analysis
In short: as §1

[24] = target: T1, Histone deacetylase 8 (Homo sapiens); assay: Binding affinity to human wild type HDAC8 assessed as loss of activity at 2 to 10 uM by Fluor-de-Lys activity assay
HH [25] = assay: Cytotoxicity against human HH cells assessed as cell proliferation at 50 uM after 70 hrs by MTS assay; format: functional, cell-based
In short: (§6)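 HH and Jurkat cells in RPMI 1640 + 10% FBS, seeded at 20 000 cells/well. Exposed directly to compound (0.5–128 μM) for 70 h. MTS reagent added for 4 h at 37 °C, absorbance at 490 nm. Each concentration run in triplicate, 2–3 trials.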

Jurkat [26] = assay: Cytotoxicity against human Jurkat cells assessed as cell proliferation at 50 uM after 70 hrs by MTS assay; format: functional, cell-based
In short: as §6

[27] = tested on: T4, Histone deacetylase 8 (Homo sapiens), Q9BY41 [C153A]; assay: Binding affinity to human HDAC8 C153A mutant assessed as loss of activity at 2 to 10 uM by Fluor-de-Lys activity assay
In short: as §5

Which K1/2 [1] does the source give for `CC1=C(C)C(=O)C(CONC(=O)CCCCCCC(=O)Nc2ccccc2)=C(C)C1=O` here?
The K1/2 was 8 µM.

What about the EC50 [2] of the same molecule?
Its EC50 is 9.37 µM.

And the Retention_time [3]?
The Retention_time was 14.7 min.

And the inhibition [4]?
The inhibition was “Active”.

What about the IC50 (Histone deacetylase 8 [5]) of the same molecule?
The IC50 was 3.84 µM.

What about the Activity (HH [6]) of the same molecule?
The Activity was “Non-toxic”.

What about the IC50 (Histone deacetylase 1) of the same molecule?
Its IC50 is 0.371 µM.

And the remaining at 2 h [7]?
Its remaining at 2 h is greater than 95%.

And the inhibition [8]?
Its inhibition is “Active”.

And the EC50 (Jurkat [9])?
Its EC50 is 6.05 µM.

And the Activity (Jurkat [10])?
Its Activity is “Non-toxic”.

And the IC50 (Histone deacetylase 2)?
The IC50 was 0.255 µM.

And the inhibition [11]?
The inhibition was “tde”.

What about the Ki (Histone deacetylase 8 [12]) of the same molecule?
Its Ki is 7 µM.

And the EC50 (HH [13])?
Its EC50 is 3.38 µM.

What about the remaining at 2 h [14] of the same molecule?
Its remaining at 2 h is 52%.

And the TDI [15]?
Its TDI is “inactive”.

And the inhibition [16]?
The inhibition was “Active”.

And the Retention time [17]?
The Retention time was 88.5 min.

And the Stability [18]?
The Stability was greater than 97%.

And the IC50 [19]?
The IC50 was 0.023 µM.

What about the remaining at 1 h [20] of the same molecule?
The remaining at 1 h was 72%.

What about the IC50 (Histone deacetylase 3) of the same molecule?
Its IC50 is 0.149 µM.

What about the remaining at 2 h (Albumin) of the same molecule?
Its remaining at 2 h is greater than 95%.

Which Retention_time [21] does the source give for `O=C(CCCCCCC(=O)Nc1ccccc1)NO` [VORINOSTAT] here?
The Retention_time was 10.7 min.

What about the remaining at 2 h [14] of the same molecule?
Its remaining at 2 h is 55%.

Which Retention_time [21] does the source give for `C=C1C(=O)C(C)=C(C)C(=O)C1(C)SC[C@H](NC(=O)CC[C@H](N)C(=O)O)C(=O)NCC(=O)O` (stereo partly drawn) here?
Its Retention_time is 10.5 min.

With `O=C(CCCCCCC(=O)Nc1ccccc1)NOCc1ccccc1` as the molecule, how does the IC50 (Histone deacetylase 8 [5]) read?
Its IC50 is greater than 10 µM.

And the IC50 (Histone deacetylase 1)?
Its IC50 is greater than 10 µM.

What about the Activity [22] of the same molecule?
The Activity was “Non-toxic”.

What about the Activity [23] of the same molecule?
The Activity was “Not Active”.

What about the inhibition [24] of the same molecule?
The inhibition was “inactive”.

And the IC50 (Histone deacetylase 2)?
Its IC50 is greater than 10 µM.

What about the inhibition (HH [25]) of the same molecule?
The inhibition was “inactive”.

What about the inhibition (Jurkat [26]) of the same molecule?
The inhibition was “inactive”.

And the IC50 [19]?
The IC50 was greater than 10 µM.

And the inhibition [27]?
Its inhibition is “inactive”.

What about the IC50 (Histone deacetylase 3) of the same molecule?
The IC50 was greater than 10 µM.
